Reference: ChEMBL document CHEMBL3232844, “Synthesis and structure activity relationships of schweinfurthin indoles” (2014)

Experiments:
Type in all cases: functional
[1] = test system: RXF 393; assay: Cytotoxicity against human RXF393 cells; conditions: for TGI: read-out: pTGI (converted)
How it was run: (§1)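 Tested in a 60-cell-line human tumor panel screen; the read-out is growth inhibition, reported as GI50 for each cell line.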

[2] = test system: SR; assay: Cytotoxicity against human SR cells; conditions: for CC50: read-out: pLC50 (the source's name) (converted); for TGI: read-out: pTGI (converted)
How it was run: (§2)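 Cell line run as part of the 60-cell-line screening panel; growth inhibition was reported as a GI50 for each line.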

[3] = Cytotoxicity against human OVCAR3 cells; conditions: for GI50: OVCAR-3; for CC50: OVCAR-3, read-out: pLC50 (the source's name) (converted); for TGI: OVCAR-3, read-out: pTGI (converted); how it was run: as §1
[4] = test system: HOP-92; assay: Cytotoxicity against human HOP92 cells; conditions: for CC50: read-out: pLC50 (the source's name) (converted); for TGI: read-out: pTGI (converted); how it was run: as §1
[5] = Cytotoxicity against human Hs578T cells; conditions: Hs-578T; for TGI: read-out: pTGI (converted); how it was run: as §1
[6] = test system: NCI-H522; assay: Cytotoxicity against human NCI-H522 cells; conditions: for CC50: read-out: pLC50 (the source's name) (converted); for TGI: read-out: pTGI (converted); how it was run: as §1
[7] = test system: U-251; assay: Cytotoxicity against human U251 cells; conditions: for CC50: read-out: pLC50 (the source's name) (converted); for TGI: read-out: pTGI (converted); how it was run: as §2
[8] = test system: SN12C; assay: Cytotoxicity against human SN12C cells; conditions: for TGI: read-out: pTGI (converted); how it was run: as §1
[9] = Cytotoxicity against human EKVX cells; conditions: for TGI: read-out: pTGI (converted); how it was run: as §1
[10] = test system: RPMI-8226; assay: Cytotoxicity against human RPMI8226 cells; conditions: for CC50: read-out: pLC50 (the source's name) (converted); for TGI: read-out: pTGI (converted); how it was run: as §1
[11] = test system: SW-620; assay: Cytotoxicity against human SW620 cells; conditions: for CC50: read-out: pLC50 (the source's name) (converted); for TGI: read-out: pTGI (converted); how it was run: as §2
[12] = test system: TK-10; assay: Cytotoxicity against human TK10 cells; conditions: for TGI: read-out: pTGI (converted); how it was run: as §2
[13] = Cytotoxicity against human UACC257 cells; conditions: for GI50: UACC-257; for CC50: UACC-257, read-out: pLC50 (the source's name) (converted); for TGI: UACC-257, read-out: pTGI (converted); how it was run: as §2
[14] = test system: SF-295; assay: Cytotoxicity against human SF295 cells; conditions: for TGI: read-out: pTGI (converted); how it was run: as §1
[15] = test system: SK-MEL-28; assay: Cytotoxicity against human SK-MEL-28 cells; conditions: for CC50: read-out: pLC50 (the source's name) (converted); for TGI: read-out: pTGI (converted); how it was run: as §1
[16] = test system: HT-29; assay: Cytotoxicity against human HT-29 cells; conditions: for CC50: read-out: pLC50 (the source's name) (converted); for TGI: read-out: pTGI (converted); how it was run: as §1
[17] = test system: Malme-3M; assay: Cytotoxicity against human MALME-3M cells; conditions: for CC50: read-out: pLC50 (the source's name) (converted); for TGI: read-out: pTGI (converted); how it was run: as §1
[18] = read-out: pLC50 (the source's name) (converted)

## COc1cc(/C=C/c2cc(OC)c3ccn(C)c3c2)cc2c1O[C@]1(C)CC[C@@H](O)C(C)(C)[C@H]1C2
[1]
  GI50: 44.7 nM
  LC50: 4270 nM
  TGI: 275 nM
[2]
  GI50: 513 nM
  CC50: > 100 µM
  TGI: > 100000 nM
[3]
  GI50: 6.46 µM
  CC50: 57.5 µM
  TGI: 23.4 µM
[4]
  GI50: 1200 nM
  CC50: > 100 µM
  TGI: 5.75 µM
[5]
  GI50: 355 nM
  LC50: > 100 µM
  TGI: 5.01 µM
[6]
  GI50: 1820 nM
  CC50: > 100 µM
  TGI: 8.13 µM
[7]
  GI50: 355 nM
  CC50: 69.2 µM
  TGI: 15.5 µM
[8]
  GI50: 6.03 µM
  LC50: > 100 µM
  TGI: > 100 µM
[9]
  GI50: 1580 nM
  TGI: 49 µM
[10]
  GI50: 170 nM
  CC50: > 100 µM
  TGI: 2000 nM
[11]
  GI50: 1290 nM
  CC50: 10.5 µM
  TGI: 3.39 µM
[12]
  GI50: 3.16 µM
  LC50: > 100 µM
  TGI: 93.3 µM
[13]
  GI50: 2.45 µM
  CC50: > 100 µM
  TGI: 35.5 µM
[14]; read-out: GI50
  GI50: 170 nM
[14]; read-out: pGI50 (converted)
  GI50: 170 nM
[14]; [18]
  CC50: 7.08 µM
[14]
  TGI: 537 nM
[15]
  GI50: 1740 nM
  CC50: 64.6 µM
  TGI: 17.4 µM
[16]
  GI50: 1260 nM
  CC50: 43.7 µM
  TGI: 5.62 µM
[17]
  GI50: 3800 nM
  CC50: > 100 µM
  TGI: 47.9 µM

## COc1cc(/C=C/c2cc(OC)c3c(C/C=C(\C)CCC=C(C)C)c[nH]c3c2)cc2c1O[C@]1(C)CC[C@@H](O)C(C)(C)[C@H]1C2
[1]
  GI50: 55 nM
  LC50: 1000 nM
  TGI: 251 nM
[2]
  GI50: 245 nM
  CC50: > 100 µM
  TGI: 1480 nM
[3]
  GI50: 5.5 µM
  CC50: 47.9 µM
  TGI: 20 µM
[4]
  GI50: 302 nM
  CC50: > 100 µM
  TGI: 16.6 µM
[5]
  GI50: 219 nM
  LC50: > 100 µM
  TGI: 1.66 µM
[6]
  GI50: 1550 nM
  CC50: 8.51 µM
  TGI: 3.63 µM
[7]
  GI50: 759 nM
  CC50: 39.8 µM
  TGI: 12.9 µM
[8]
  GI50: 6.76 µM
  LC50: 63.1 µM
  TGI: 23.4 µM
[9]
  GI50: 1820 nM
  TGI: > 100 µM
[9]; [18]
  CC50: > 100 µM
[10]
  GI50: 126 nM
  CC50: > 100 µM
  TGI: 617 nM
[11]
  GI50: 1170 nM
  CC50: 5.89 µM
  TGI: 2.63 µM
[12]
  GI50: 4.27 µM
  LC50: > 100 µM
  TGI: 46.8 µM
[13]
  GI50: 5.75 µM
  CC50: 81.3 µM
  TGI: 25.7 µM
[14]; read-out: GI50
  GI50: 200 nM
[14]; read-out: pGI50 (converted)
  GI50: 204 nM
[14]
  TGI: 575 nM
[15]
  GI50: 1050 nM
  CC50: 8.32 µM
  TGI: 2.95 µM
[16]
  GI50: 447 nM
  CC50: > 100 µM
  TGI: 2.75 µM
[17]
  GI50: 1820 nM
  CC50: 77.6 µM
  TGI: 19.5 µM
